The source made the active and inactive calls. The rule behind the calls is not given here.
Key:
Platelet [1] = experiment: Effect on rate of thrombin-induced human platelet aggregation at 10 uM after 10 mins; type: functional
In short: (§1)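 Washed human platelets (aspirin 100 µM and apyrase in PRP) suspended in HBS pH 7.45 with 1 mM Ca2+. Preincubated 10 min with 10 µM agent or DMSO vehicle, then stimulated with 0.1 U/mL thrombin at 37 °C with stirring at 1200 rpm in an aggregometer. Lag time, % rate and % aggregation read from traces; mean ± SEM of four determinations.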

Platelet [2] = experiment: Effect on thrombin-induced human platelet aggregation assessed as lag time at 10 uM after 10 mins; type: functional; in short: as §1
Platelet [3] = experiment: Effect on thrombin-induced human platelet aggregation at 10 uM after 10 mins; type: functional; in short: as §1
Platelet [4] = experiment: Effect on rate of ADP-induced human platelet aggregation at 10 uM; type: functional
In short: (§2)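 Washed human platelets (from aspirin- and apyrase-treated PRP) in HEPES-buffered saline, pH 7.45, with 1 mM Ca2+. Preincubated 30 min with 0.1-10 µM compound (10 mM DMSO stock) or vehicle. Stimulated with 0.1 U/mL thrombin or 10 µM ADP. Read in an aggregometer at 37 °C, stirred at 1200 rpm, as lag time, % rate and % aggregation. Mean ± SEM, six determinations.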

Platelet [5] = experiment: Effect on thrombin-induced human platelet aggregation at 1.0 uM; type: functional; in short: as §2
Platelet [6] = experiment: Effect on thrombin-induced human platelet aggregation at 0.1 uM; type: functional; in short: as §2
Platelet [7] = experiment: Reduction of thrombin-induced phosphotyrosine content in human platelets at 10 uM after 30 mins
Platelet [8] = experiment: Effect on thrombin-induced human platelet aggregation assessed as lag time in presence of catalase; type: functional
In short: (§3)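 Washed human platelets in HBS with 1 mM Ca2+. Treated with 10 µM compound for 30 min, plus either 300 U/mL catalase for 10 min or 100 µM colchicine for 2 h; controls received each agent alone or vehicle. Thrombin 0.1 U/mL at 37 °C, stirring at 1200 rpm. Lag time, % rate and % aggregation recorded; mean ± SEM, six determinations.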

Platelet [9] = experiment: Effect on thrombin-induced human platelet aggregation at 10 uM; type: functional; in short: as §2
[10] = molecular target: Proto-oncogene tyrosine-protein kinase Src (Homo sapiens) (UniProt P12931); experiment: Inhibition of thrombin-induced pp60src activation in presence of catalase
Chain of Proto-oncogene tyrosine-protein kinase Src (Homo sapiens) (P12931 2-536 limits assumed): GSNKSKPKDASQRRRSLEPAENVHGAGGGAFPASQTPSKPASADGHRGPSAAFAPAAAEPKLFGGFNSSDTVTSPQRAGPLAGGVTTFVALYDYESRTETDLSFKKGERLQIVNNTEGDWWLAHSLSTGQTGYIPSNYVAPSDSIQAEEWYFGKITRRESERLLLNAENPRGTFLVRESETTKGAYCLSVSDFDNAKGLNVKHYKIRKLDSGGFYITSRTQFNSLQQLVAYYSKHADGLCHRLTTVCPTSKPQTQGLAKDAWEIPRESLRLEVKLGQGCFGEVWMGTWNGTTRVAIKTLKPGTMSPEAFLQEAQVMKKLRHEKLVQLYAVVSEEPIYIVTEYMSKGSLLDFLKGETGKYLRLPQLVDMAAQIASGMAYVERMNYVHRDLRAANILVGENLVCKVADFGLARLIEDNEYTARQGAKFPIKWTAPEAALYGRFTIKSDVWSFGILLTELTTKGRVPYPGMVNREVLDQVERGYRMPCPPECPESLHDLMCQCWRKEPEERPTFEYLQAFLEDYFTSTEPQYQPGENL
In short: (§4)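 Platelets in HBS with 1 mM Ca2+ pretreated 30 min at 37 °C with 10 µM compound, alone or with 300 U/mL catalase (10 min). Sampled 10 s before and 60 s after 0.1 U/mL thrombin. SDS-PAGE and immunoblot with anti-phospho-c-Src Y416, reprobed for total pp60src. Densitometry as % of untreated resting cells; mean ± SEM, four experiments.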

Platelet [11] = experiment: Effect on thrombin-induced human platelet aggregation in presence of colchicine; type: functional; in short: as §3
Platelet [12] = experiment: Effect on thrombin-induced microtubular reorganization at 10 uM after 30 mins; type: functional, Homo sapiens
In short: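 Platelets pretreated with 10 µM compound for 30 min at 37 °C, then 0.1 U/mL thrombin for 1 min in HBS at 2 × 10^7 cells/mL. Fixed in an equal volume of ice-cold 3% formaldehyde in PBS for 10 min, permeabilized with 0.025% NP40, stained 30 min with 1 µM Oregon Green 488 paclitaxel. Fluorescence at ex 488/em 522 nm; n = 6.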

Platelet [13] = experiment: Effect on thrombin-induced human platelet aggregation assessed as lag time at 0.1 uM; type: functional; in short: as §2
Platelet [14] = experiment: Effect on thrombin-induced human platelet aggregation assessed as lag time at 10 uM; type: functional; in short: as §2
Platelet [15] = experiment: Effect on thrombin-induced calcium mobilization in human platelets; type: functional, cell-based
In short: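 Platelets loaded with 2 µM fura-2/AM for 45 min at 37 °C, 2 × 10^8 cells/mL, stirred at 37 °C. Exposed to 10 µM compound for 30 min. Ca2+-free medium with 100 µM EGTA, then 0.1 U/mL thrombin. Excitation 340/380 nm, emission 505 nm; ratio calibrated to [Ca2+]i. Peak rise above basal taken; n = 6.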

Platelet [16] = experiment: Effect on thrombin-induced human platelet aggregation in presence of catalase; type: functional; in short: as §3
Platelet [17] = experiment: Effect on rate of thrombin-induced human platelet aggregation at 10 uM; type: functional; in short: as §2
Platelet [18] = experiment: Effect on ADP-induced human platelet aggregation assessed as lag time at 10 uM; type: functional; in short: as §2
Platelet [19] = experiment: Effect on of ADP-induced human platelet aggregation at 10 uM; type: functional; in short: as §2
[20] = molecular target: Tyrosine-protein kinase BTK (Homo sapiens) (UniProt Q06187); experiment: Effect on thrombin-induced Btk activation at 10 uM after 30 mins
Chain of Tyrosine-protein kinase BTK (Homo sapiens) (Q06187 whole entry): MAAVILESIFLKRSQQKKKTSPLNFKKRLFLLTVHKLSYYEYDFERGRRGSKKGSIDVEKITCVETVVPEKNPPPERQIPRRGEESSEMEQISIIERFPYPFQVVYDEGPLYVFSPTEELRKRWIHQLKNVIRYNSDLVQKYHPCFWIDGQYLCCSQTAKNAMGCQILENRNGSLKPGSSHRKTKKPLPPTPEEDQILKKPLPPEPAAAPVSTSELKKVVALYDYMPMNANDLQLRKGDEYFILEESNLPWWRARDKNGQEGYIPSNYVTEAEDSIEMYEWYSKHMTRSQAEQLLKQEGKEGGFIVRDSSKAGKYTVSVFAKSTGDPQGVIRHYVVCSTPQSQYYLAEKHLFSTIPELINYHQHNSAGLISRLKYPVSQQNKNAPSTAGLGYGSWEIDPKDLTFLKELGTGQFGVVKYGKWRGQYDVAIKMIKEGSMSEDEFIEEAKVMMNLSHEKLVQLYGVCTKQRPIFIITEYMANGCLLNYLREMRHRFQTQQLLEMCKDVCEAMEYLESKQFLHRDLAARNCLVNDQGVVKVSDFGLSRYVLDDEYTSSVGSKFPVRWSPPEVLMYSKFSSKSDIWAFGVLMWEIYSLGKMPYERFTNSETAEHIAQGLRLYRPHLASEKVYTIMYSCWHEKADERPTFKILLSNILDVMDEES
In short: (§5)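 Platelets in HBS with 1 mM Ca2+ held 30 min at 37 °C with 10 µM compound, alone or with 300 U/mL catalase (10 min). Samples taken 10 s before and 30 s after 0.1 U/mL thrombin, lysed in Laemmli buffer. Western blot for phospho-Btk Y223, reprobed for total Btk. Densitometry as % of resting control; mean ± SEM, four experiments.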

Platelet [21] = experiment: Effect on thrombin-induced human platelet aggregation assessed as lag time in presence of colchicine; type: functional; in short: as §3
[22] = molecular target: Tyrosine-protein kinase BTK (Homo sapiens) (UniProt Q06187); experiment: Effect on thrombin-induced Btk activation in presence of catalase; in short: as §5
Platelet [23] = experiment: Effect on rate of thrombin-induced human platelet aggregation in presence of catalase; type: functional; in short: as §3
Platelet [24] = experiment: Effect on rate of thrombin-induced human platelet aggregation in presence of colchicine; type: functional; in short: as §3
Platelet [25] = experiment: Effect on rate of thrombin-induced human platelet aggregation at 0.1 uM; type: functional; in short: as §2
Platelet [26] = experiment: Effect on rate of thrombin-induced human platelet aggregation at 1.0 uM; type: functional; in short: as §2
[27] = molecular target: Proto-oncogene tyrosine-protein kinase Src (Homo sapiens) (UniProt P12931); experiment: Inhibition of thrombin-induced pp60src activation at 10 uM after 30 mins; in short: as §4
Platelet [28] = experiment: Effect on thrombin-induced human platelet aggregation assessed as lag time at 1.0 uM; type: functional; in short: as §2

What does the source list for `Cc1ccc(-c2nn(C(C)(C)C)c3ncnc(N)c23)cc1`?
Activity (Platelet [1]): 59.7%; Time (Platelet [2]): 26.5 s; Activity (Platelet [3]): 67.1%

How did the Activity (Platelet [1]) turn out when `C/C(O)=C(\C#N)C(=O)Nc1cc(Br)ccc1Br` was run?
The Activity was 66.3%.

What about the Time (Platelet [2]) of the same molecule?
Its Time is 24.3 s.

What about the Activity (Platelet [3]) of the same molecule?
The Activity was 68.7%.

For `Oc1cc(O)c2c(c1)O[C@@]1(c3ccc(O)c(O)c3)Oc3cc(O)c4c(c3[C@@H]2[C@H]1O)O[C@H](c1ccc(O)c(O)c1)[C@H](O)[C@H]4c1c(O)cc(O)c2c1O[C@H](c1ccc(O)c(O)c1)[C@H](O)C2` [CINNAMTANNIN B1], which Activity (Platelet [4]) is on record?
Its Activity is 9%.

What about the Activity (Platelet [5]) of the same molecule?
Its Activity is 80.6%.

And the Activity (Platelet [6])?
The Activity was 81.9%.

And the Activity (Platelet [7])?
The Activity was “Active”.

What about the Time (Platelet [8]) of the same molecule?
Its Time is 9.1 s.

What about the Activity (Platelet [9]) of the same molecule?
Its Activity is 71.8%.

And the Activity [10]?
Its Activity is “Active”.

What about the Activity (Platelet [11]) of the same molecule?
Its Activity is 74.6%.

And the Activity (Platelet [12])?
The Activity was 15%.

And the Time (Platelet [13])?
Its Time is 9.2 s.

And the Time (Platelet [14])?
The Time was 10.6 s.

And the Activity (Platelet [15])?
Its Activity is “inactive”.

What about the Activity (Platelet [16]) of the same molecule?
The Activity was 77%.

And the Activity (Platelet [17])?
Its Activity is 42.1%.

And the Time (Platelet [18])?
The Time was 15.6 s.

And the Activity (Platelet [19])?
Its Activity is 9.5%.

And the Activity [20]?
Its Activity is 50%.

What about the Time (Platelet [21]) of the same molecule?
The Time was 15 s.

What about the Activity [22] of the same molecule?
The Activity was 90%.

And the Activity (Platelet [23])?
Its Activity is 48.1%.

And the Activity (Platelet [24])?
Its Activity is 40.3%.

And the Activity (Platelet [25])?
Its Activity is 49%.

What about the Activity (Platelet [26]) of the same molecule?
The Activity was 43.7%.

What about the Activity [27] of the same molecule?
The Activity was “Active”.

And the Time (Platelet [28])?
The Time was 9.8 s.

For `COc1cc2c(c(OC)c1OC)-c1ccc(OC)c(=O)cc1[C@@H](NC(C)=O)CC2` [COLCHICINE], which Activity (Platelet [6]) is on record?
The Activity was 71.2%.

And the Time (Platelet [13])?
The Time was 9.3 s.

What about the Activity (Platelet [25]) of the same molecule?
Its Activity is 59%.
